Measured values from ChEMBL document CHEMBL1125592, “Calcium channel blocking and positive inotropic activities of ethyl 5-cyano-1,4-dihydro-6-methyl-2-[(phenylsulfonyl)methyl]-4-aryl-3- pyridine-carboxylate and analogues. Synthesis and structure-activity relationships” (J Med Chem, 1991).
Each block holds one compound with its values, some of them ahead of it. Active and inactive are the calls of the source. No cut-off for these calls is given here.

Tests used:
Oryctolagus cuniculus [1] = organism: Oryctolagus cuniculus; experiment: Vasoconstrictor effect at a concentration of 10e-6 M using partially depolarized isolated rings from rabbit.; type: functional
Oryctolagus cuniculus [2] = organism: Oryctolagus cuniculus; experiment: Vasoconstrictor effect at a concentration of 10e-7 M using nondepolarized isolated rings from rabbit.; type: functional
Oryctolagus cuniculus [3] = organism: Oryctolagus cuniculus; experiment: Vasoconstrictor effect at a concentration of 3 x 10e-8 M using nondepolarized isolated rings from rabbit.; type: functional
Oryctolagus cuniculus [4] = organism: Oryctolagus cuniculus; experiment: Vasoconstrictor effect at a concentration of 10e-9 M using nondepolarized isolated rings from rabbit.; type: functional
Oryctolagus cuniculus [5] = organism: Oryctolagus cuniculus; experiment: Vasoconstrictor effect at a concentration of 3 x 10e-8 M using partially depolarized isolated rings from rabbit.; type: functional
Oryctolagus cuniculus [6] = organism: Oryctolagus cuniculus; experiment: Vasoconstrictor effect at a concentration of 10e-7 M using partially depolarized isolated rings from rabbit.; type: functional
Oryctolagus cuniculus [7] = organism: Oryctolagus cuniculus; experiment: Vasoconstrictor effect at a concentration of 10e-6 M using nondepolarized isolated rings from rabbit.; type: functional
Oryctolagus cuniculus [8] = organism: Oryctolagus cuniculus; experiment: Vasoconstrictor effect at a concentration of 3 x 10e-9 M using nondepolarized isolated rings from rabbit.; type: functional
Oryctolagus cuniculus [9] = organism: Oryctolagus cuniculus; experiment: Vasoconstrictor effect at a concentration of 3 x 10e-9 M using partially depolarized isolated rings from rabbit.; type: functional
Oryctolagus cuniculus [10] = organism: Oryctolagus cuniculus; experiment: Vasoconstrictor effect at a concentration of 10e-8 M using nondepolarized isolated rings from rabbit.; type: functional
Oryctolagus cuniculus [11] = organism: Oryctolagus cuniculus; experiment: Vasoconstrictor effect at a concentration of 10e-8 M using partially depolarized isolated rings from rabbit.; type: functional
Oryctolagus cuniculus [12] = organism: Oryctolagus cuniculus; experiment: Vasoconstrictor effect at a concentration of 10e-9 M using partially depolarized isolated rings from rabbit.; type: functional
Rattus norvegicus [13] = organism: Rattus norvegicus; experiment: Compound was tested for its effect on ventricular cantractility in isolated rat hearts.; type: functional, Cardiac ventricle
Procedure, shortened: (§1)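 Coronary vasodilation and ventricular contractility measured in isolated Langendorff-perfused rat hearts. EC25 (concentration raising the parameter by 25%) given as mean ± SEM of four to six hearts.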

Rattus norvegicus [14] = organism: Rattus norvegicus; experiment: Compound was tested for its effect on coronary vasodilator in isolated rat hearts.; type: functional; procedure, shortened: as §1
[15] = target: Voltage-gated L-type calcium channel (Rattus norvegicus, UniProt P22002+Q02485+P27732); experiment: Affinity to bind dihydropyridine receptor (DHP receptor) by inhibiting the radioligand [3H]nitrendipine; type: protein assay
Procedure, shortened: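 [3H]nitrendipine displacement, rat brain cortical membranes. Each compound first screened at 1000 nM; if inhibition exceeded 40%, a four- to seven-point curve with unlabeled compound was run. IC50 generally mean of two experiments, each in triplicate. ">1000 nM" means under 40% inhibition of control binding at 1000 nM.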

Oryctolagus cuniculus [16] = organism: Oryctolagus cuniculus; experiment: Vasorelaxant effect at a concentration of 10e-5 M on rabbit aortic rings previously contracted with 50 mM KCl.; type: functional, Aorta; design: unit not given here
Procedure, shortened: (§2)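 Rabbit aortic rings precontracted with 50 mM KCl or 1.0 μM norepinephrine, then exposed to increasing concentrations of test agent. Relaxation recorded at each concentration.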

Oryctolagus cuniculus [17] = organism: Oryctolagus cuniculus; experiment: Vasorelaxant effect at a concentration of 10e-4 M on rabbit aortic rings previously contracted with 50 mM KCl.; type: functional, Aorta; design: unit not given here; procedure, shortened: as §2
Oryctolagus cuniculus [18] = organism: Oryctolagus cuniculus; experiment: Vasorelaxant effect at a concentration of 10e-7 M on rabbit aortic rings previously contracted with 50 mM KCl.; type: functional, Aorta; design: unit not given here; procedure, shortened: as §2
Rattus norvegicus [19] = organism: Rattus norvegicus; experiment: Compound was tested for the cardiovascular activity in isolated rat heart. Value represents the concentration producing 25% increase in CF (cardiac flow); NA indicates not active; type: functional
Procedure, shortened: (§3)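 Isolated Langendorff-perfused rat heart. Coronary flow (CF), LV +dP/dtmax and heart rate recorded during exposure to test agent. Value is the concentration giving a 25% rise in CF or in LV +dP/dtmax, mean ± SE. At least two hearts per compound.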

Oryctolagus cuniculus [20] = organism: Oryctolagus cuniculus; experiment: Vasorelaxant effect at a concentration of 10e-7 M on rabbit aortic rings previously contracted with 1.0 uM Norepinephrine.; type: functional, Aorta; design: unit not given here; procedure, shortened: as §2
Oryctolagus cuniculus [21] = organism: Oryctolagus cuniculus; experiment: Vasorelaxant effect at a concentration of 10e-5 M on rabbit aortic rings previously contracted with 1.0 uM Norepinephrine.; type: functional, Aorta; design: unit not given here; procedure, shortened: as §2
Oryctolagus cuniculus [22] = organism: Oryctolagus cuniculus; experiment: Vasorelaxant effect at a concentration of 10e-6 M on rabbit aortic rings previously contracted with 1.0 uM Norepinephrine.; type: functional, Aorta; design: unit not given here; procedure, shortened: as §2
Oryctolagus cuniculus [23] = organism: Oryctolagus cuniculus; experiment: Vasorelaxant effect at a concentration of 10e-4 M on rabbit aortic rings previously contracted with 1.0 uM Norepinephrine.; type: functional, Aorta; design: unit not given here; procedure, shortened: as §2
Oryctolagus cuniculus [24] = organism: Oryctolagus cuniculus; experiment: Vasorelaxant effect at a concentration of 10e-6 M on rabbit aortic rings previously contracted with 50 mM KCl.; type: functional, Aorta; design: unit not given here; procedure, shortened: as §2
Rattus norvegicus [25] = organism: Rattus norvegicus; experiment: Cardiovascular activity in isolated rat heart, concentration producing 25% increase in LV + dP/dtmax.; type: functional; procedure, shortened: as §3
Oryctolagus cuniculus [26] = organism: Oryctolagus cuniculus; experiment: Vasorelaxant effect at a concentration of 10e-9 M on rabbit aortic rings previously contracted with 50 mM KCl.; type: functional, Aorta; procedure, shortened: as §2
Oryctolagus cuniculus [27] = organism: Oryctolagus cuniculus; experiment: Vasorelaxant effect at a concentration of 10e-9 M on rabbit aortic rings previously contracted with 1.0 uM Norepinephrine.; type: functional, Aorta; procedure, shortened: as §2
Oryctolagus cuniculus [28] = organism: Oryctolagus cuniculus; experiment: Vasorelaxant effect at a concentration of 10e-8 M on rabbit aortic rings previously contracted with 50 mM KCl.; type: functional, Aorta; procedure, shortened: as §2
Oryctolagus cuniculus [29] = organism: Oryctolagus cuniculus; experiment: Vasorelaxant effect at a concentration of 10e-10 M on rabbit aortic rings previously contracted with 50 mM KCl.; type: functional, Aorta
Procedure, shortened: (§4)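 They were then exposed to increasing concentrations of the test agent, and relaxation of the precontraction was recorded as calcium channel blocking activity.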

Oryctolagus cuniculus [30] = organism: Oryctolagus cuniculus; experiment: Vasorelaxant effect at a concentration of 10e-10 M on rabbit aortic rings previously contracted with 1.0 uM Norepinephrine.; type: functional, Aorta; procedure, shortened: as §4
Oryctolagus cuniculus [31] = organism: Oryctolagus cuniculus; experiment: Vasorelaxant effect at a concentration of 10e-8 M on rabbit aortic rings previously contracted with 1.0 uM Norepinephrine.; type: functional, Aorta; procedure, shortened: as §2

SMILES: COC(=O)C1=C(C)NC(C)=C([N+](=O)[O-])C1c1ccccc1C(F)(F)F (configuration not stated)
- Vasoconstriction effect (Oryctolagus cuniculus [1]): 93.2
- Vasoconstriction effect (Oryctolagus cuniculus [2]): 10
- Vasoconstriction effect (Oryctolagus cuniculus [3]): 1.5
- Vasoconstriction effect (Oryctolagus cuniculus [4]): 0
- Vasoconstriction effect (Oryctolagus cuniculus [5]): 59.2
- Vasoconstriction effect (Oryctolagus cuniculus [6]): 82.1
- Vasoconstriction effect (Oryctolagus cuniculus [7]): 15.9
- Vasoconstriction effect (Oryctolagus cuniculus [8]): 0
- Vasoconstriction effect (Oryctolagus cuniculus [9]): 10.2
- Vasoconstriction effect (Oryctolagus cuniculus [10]): 0
- Vasoconstriction effect (Oryctolagus cuniculus [11]): 32.4
- Vasoconstriction effect (Oryctolagus cuniculus [12]): 3.2

SMILES: CCOC(=O)C1=C(CS(=O)(=O)c2ccncc2)NC(C)=C(C#N)C1c1ccccc1C(F)(F)F (stereo in doubt; 54B)
- EC25 (Rattus norvegicus [13]): 888 nM
- EC25 (Rattus norvegicus [14]): 1622 nM

- IC50 [15]: 480 nM
SMILES: CCO/C(O)=C1\C(CS(=O)(=O)c2ccccc2)=NC(C)=C(C#N)C1c1ccccc1 (configuration not stated)
- Vasorelaxant effect (Oryctolagus cuniculus [16]): 26
- Vasorelaxant effect (Oryctolagus cuniculus [17]): 54
- Vasorelaxant effect (Oryctolagus cuniculus [18]): 4
- EC25 (Rattus norvegicus [19]): inactive
- Vasorelaxant effect (Oryctolagus cuniculus [20]): 0
- Vasorelaxant effect (Oryctolagus cuniculus [21]): 0
- Vasorelaxant effect (Oryctolagus cuniculus [22]): 1
- Vasorelaxant effect (Oryctolagus cuniculus [23]): 6
- Vasorelaxant effect (Oryctolagus cuniculus [24]): 1
- EC25 (Rattus norvegicus [25]): 960 nM

SMILES: COC(=O)C1=C(C)NC(C)=C(C(=O)OC)C1c1ccccc1[N+](=O)[O-] [NIFEDIPINE]
- Vasorelaxant effect (Oryctolagus cuniculus [26]): -1.7
- Vasorelaxant effect (Oryctolagus cuniculus [27]): -1.2
- Vasorelaxant effect (Oryctolagus cuniculus [28]): 24.7
- Vasorelaxant effect (Oryctolagus cuniculus [29]): -3.1
- Vasorelaxant effect (Oryctolagus cuniculus [16]): 92.6
- Vasorelaxant effect (Oryctolagus cuniculus [18]): 65.8
- Vasorelaxant effect (Oryctolagus cuniculus [20]): 1
- Vasorelaxant effect (Oryctolagus cuniculus [30]): -1
- Vasorelaxant effect (Oryctolagus cuniculus [31]): -1.1
- Vasorelaxant effect (Oryctolagus cuniculus [21]): 6.1
- Vasorelaxant effect (Oryctolagus cuniculus [22]): 3.5
- Vasorelaxant effect (Oryctolagus cuniculus [24]): 89.4
